Values after ≈ are worked out from the molar mass of the structure shown.
Columns and labels:
[1] = system: Human immunodeficiency virus 1; test: Antiviral activity against HIV-1 […] infected in thymidine kinase deficient human C8166 cells; format: functional, organism-based, 3B
[2] = system: Human immunodeficiency virus 1; test: Antiviral activity against wild type HIV-1 3B infected in wild type human C8166 cells; format: functional, organism-based; settings: Human immunodeficiency virus 1, 3B
[3] = Selectivity index, ratio of CC50 for human MT4 cells to IC50 for antiviral activity against HIV-2 ROD infected in human MT4 cells; format: toxicity, cell-based; settings: read-out: Ratio CC50/IC50
Method in brief: (§1)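 MT4 cells infected with HIV-1 IIIB or HIV-2 ROD and tested in parallel with stavudine (d4T) as positive control. Antiviral IC50 and cytotoxic CC50 were both determined in MT4 cells. Selectivity index is CC50/IC50.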

[4] = system: Human immunodeficiency virus 2; test: Antiviral activity against HIV-2 ROD infected in human MT4 cells; settings: Human immunodeficiency virus 2, ISOLATE ROD
[5] = Cytotoxicity against human MT4 cells; format: cell-based
Method in brief: (§2)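 MT4 cells infected with HIV-1 (III_B) or HIV-2 (ROD), run in parallel with stavudine as positive control; antiviral IC50 and cytotoxic CC50 determined, selectivity index derived.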

physchem = settings: phosphate buffered saline, pH 7.4
[6] = Selectivity index, ratio of CC50 for human MT4 cells to IC50 for antiviral activity against HIV-1 IIIB infected in MT4 cells; format: toxicity, cell-based; settings: read-out: Ratio CC50/IC50; method in brief: as §1
[7] = system: Human immunodeficiency virus 1; test: Antiviral activity against wild type HIV-1 3B infected in human MT4 cells; format: functional, organism-based; settings: Human immunodeficiency virus 1, 3B; method in brief: as §2
[8] = system: Human immunodeficiency virus 1; test: Potency index, ratio of stavudine IC50 to test compound IC50 for antiviral activity against wild type HIV-1 3B infected in wild type human C8166 cells; format: functional
[9] = system: Human immunodeficiency virus 1; test: Potency index, ratio of stavudine IC50 to test compound IC50 for antiviral activity against HIV-1 3B infected in human MT4 cells; format: functional
Method in brief: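 MT4 cells infected with HIV-1 (IIIB) or HIV-2 (ROD). Test compounds were assayed alongside stavudine as the positive control, and antiviral IC50 was determined for each. Cytotoxicity (CC50) and selectivity index were determined in the same screen.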

[10] = Prodrug activation in acetone-d6 and Trizma buffer assessed as carboxypeptidase Y (unknown origin)-mediated 3-(pentafluoro-lambda6-sulfanyl)phenol metabolite formation at 5 mg incubated for 1.25 hrs by 19F NMR analysis; format: ADME, Homo sapiens
[11] = Prodrug activation in acetone-d6 and Trizma buffer assessed as carboxypeptidase Y (unknown origin)-mediated (S)-2-((((2S,5R)-5-(5-methyl-2,4-dioxo-3,4-dihydropyrimidin-1(2H)-yl)-2,5-dihydrofuran-2-yl)methoxy)oxidophosphorylamino)propanoate metabolite formation at 5 mg incubated for 7 mins to 2 hrs by 31P NMR analysis; format: ADME, Homo sapiens
Method in brief: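 Compound dissolved in acetone-d6 with Trizma buffer (pH 7.6), treated with carboxypeptidase Y; ³¹P NMR spectra recorded over time, blank spectrum at 25 °C, conversion of parent diastereoisomer peaks to the intermediate monitored by chemical shift changes.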

[12] = system: Human immunodeficiency virus 2; test: Potency index, ratio of stavudine IC50 to test compound IC50 for antiviral activity against HIV-2 ROD infected in human MT4 cells
[13] = Human immunodeficiency virus 1, 3B, C8166, read-out: IC50

| SMILES | IC50 [1] | IC50 [2] [nM] | selectivity ratio [3] | IC50 [4] [nM] | CC50 [5] [nM] | solubility kinetic at 2 h (physchem) [µM] | selectivity ratio [6] | IC50 [7] [nM] | IC50 [1, 13] [nM] | Ratio IC50 [8] | Ratio IC50 [9] | Drug metabolism [10] | Drug metabolism [11] | Ratio IC50 [12] |
| --- | --- | --- | --- | --- | --- | --- | --- | --- | --- | --- | --- | --- | --- | --- |
| COC(=O)[C@H](C)NP(=O)(OC[C@@H]1C=C[C@H](n2cc(C)c(=O)[nH]c2=O)O1)Oc1cccc(C(F)(F)F)c1 (stereo partly specified) | Not Active | 39 | 1350 | 49 | 66100 | > 100 | 1610 | 41 | – | – | – | – | – | – |
| COC(=O)[C@H](C)NP(=O)(OC[C@@H]1C=C[C@H](n2cc(C)c(=O)[nH]c2=O)O1)Oc1ccccc1 (stereo partly specified) | – | 300 | 930 | 270 | 251000 | – | 1200 | 210 | 320 | – | – | – | – | – |
| Cc1cn([C@H]2C=C[C@@H](CO)O2)c(=O)[nH]c1=O [STAVUDINE] | Not Active | 4060 | 695 | 450 | 313000 | > 100 | 782 | 400 | – | – | – | – | – | – |
| COC(=O)C1=C(C)NC(C)=C(C(=O)OCCN(C)Cc2ccccc2)C1c1cccc([N+](=O)[O-])c1 (stereo unspecified) [NICARDIPINE] | – | – | – | – | – | 10 to 30 (≈ 4.8 to 14.4 µg/mL) | – | – | – | – | – | – | – | – |
| COC(=O)[C@H](C)NP(=O)(OC[C@@H]1C=C[C@H](n2cc(C)c(=O)[nH]c2=O)O1)Oc1ccc(C(F)(F)F)cc1 (stereo partly specified) | – | 22 | 912 | 47 | 42900 | > 100 | 1160 | 37 | 75 | 180 | – | – | – | – |
| COC(=O)[C@H](C)NP(=O)(OC[C@@H]1C=C[C@H](n2cc(C)c(=O)[nH]c2=O)O1)Oc1cccc(S(F)(F)(F)(F)F)c1 (stereo partly specified) | – | 54 | 1460 | 36 | 52600 | > 100 | 1750 | 30 | 335 | 75 | >10 | Metabolite_Detected | Metabolite_Detected | >10 |
